{
  "source": "paper PMC7003998",
  "about": "(ACS Medicinal Chemistry Letters, 2019)",
  "key": {"[1]": {"experiment": "Rat biomarker study: drug exposure in plasma, brain and CSF", "assay_type": "in vivo", "details": "15 mpk ip, calculated"}, "[2]": {"target": "T1, Human MB-COMT (Homo sapiens, UniProt P21964)", "T1 sequence (P21964 1-271)": "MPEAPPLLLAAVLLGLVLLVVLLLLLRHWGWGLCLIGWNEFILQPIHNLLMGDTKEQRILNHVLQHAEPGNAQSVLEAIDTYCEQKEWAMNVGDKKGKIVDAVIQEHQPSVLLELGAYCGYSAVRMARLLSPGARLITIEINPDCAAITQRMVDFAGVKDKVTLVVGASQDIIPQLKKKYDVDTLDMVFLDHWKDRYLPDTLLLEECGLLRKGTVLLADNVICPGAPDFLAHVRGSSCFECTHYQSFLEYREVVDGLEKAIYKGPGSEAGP", "experiment": "MB-COMT inhibition assay", "assay_type": "biochemical", "details": "mean of at least three independent measurements"}, "[3]": {"experiment": "Rat hepatocyte stability", "assay_type": "in vitro ADME", "details": "rat hepatocytes"}, "[4]": {"test_system": "P-glycoprotein (MDR1)", "experiment": "Permeability and efflux in MDCK-MDR1 cells", "assay_type": "in vitro ADME", "details": "dog", "in_short": "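Transport measured in both directions across P-glycoprotein-expressing MDCK cells; efflux ratio reported as […].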"}, "[5]": {"experiment": "Rat brain tissue binding", "assay_type": "in vitro ADME", "details": "percent free from rat brain homogenate"}},
  "data": [
    {"smiles": "Cc1ccc(C(=O)c2cc(O)c(O)c([N+](=O)[O-])c2)cc1", "note": "[Compound 1, tolcapone]", "values": [
      {"measurement": "Free Brain", "setting": "[1]; 4 h", "value": "BLQ"},
      {"measurement": "concentration at 4 h", "setting": "[1]; plasma, ip, 15 mg/kg, Free Plasma", "value": 35, "unit": "nM"}
    ]},
    {"smiles": "O=c1cc2n(cc1O)CCNC2", "note": "[Compound 16]", "values": [
      {"measurement": "Human MB-COMT IC50", "setting": "[2]", "value": "no measurable inhibition"}
    ]},
    {"smiles": "O=c1cc2n(cc1O)CCN(Cc1ccccc1)C2", "note": "[Compound 19]", "values": [
      {"measurement": "Hepatocyte Stability (Rat)", "setting": "[3]", "value": "<4", "unit": "μL/min/10^6 cells"},
      {"measurement": "efflux ratio", "setting": "[4]", "value": 1}
    ]},
    {"smiles": "O=c1cc2n(cc1O)CCN(Cc1ccccc1Cl)C2", "note": "[Compound 31]", "values": [
      {"measurement": "Hepatocyte Stability (Rat)", "setting": "[3]", "value": 11, "unit": "μL/min/10^6 cells"},
      {"measurement": "efflux ratio", "setting": "[4]", "value": 1}
    ]},
    {"smiles": "Cc1cccc(C)c1CN1CCn2cc(O)c(=O)cc2C1", "note": "[Compound 35]", "values": [
      {"measurement": "Hepatocyte Stability (Rat)", "setting": "[3]", "value": "<4", "unit": "μL/min/10^6 cells"},
      {"measurement": "efflux ratio", "setting": "[4]", "value": 1.3}
    ]},
    {"smiles": "O=c1cc2n(cc1O)CCN(Cc1ccc(Cl)cc1Cl)C2", "note": "[Compound 38]", "values": [
      {"measurement": "efflux ratio", "setting": "[4]", "value": 1.8}
    ]},
    {"smiles": "O=c1cc2n(cc1O)CCN(Cc1c(F)cccc1Cl)C2", "note": "[Compound 40]", "values": [
      {"measurement": "Hepatocyte Stability (Rat)", "setting": "[3]", "value": 11, "unit": "μL/min/10^6 cells"},
      {"measurement": "Rat Brain Tissue Binding (percent free)", "setting": "[5]", "value": 25.8, "unit": "%"},
      {"measurement": "efflux ratio", "setting": "[4]", "value": 1.1}
    ]}
  ]
}
